Source: PubChem (The Scripps Research Institute Molecular Screening Center)
CHRM4 agonist: CHRM4 agonism in calcium assay; CHO-K1 hM4/Gqi5, Fluo-8 calcium fluorescence; vehicle 0%, full acetylcholine response 100%; AID 624127; 360,000 tested, 0.14% active; activation, % at 3 µM;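 active = activation above the run mean over all test wells plus 3 SD, cut at about 32% in these data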;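 also: peak over basal fluorescence ratio per well then scaled between controls; 0% = DMSO wells and 100% = acetylcholine at EC100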
TAAR1 ag: human TAAR1 agonism | 360,000 tested, 0.99% active | CHO RD-HGA16 TAAR1, Fluo-8 calcium fluorescence; vehicle wells 0%, saturating PEA agonist 100% | Q96RJ0 | activation, % at 3 µM;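 active = activation above the mean activation of all test compounds in the run plus 3 SD, cut at about 38% in these data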
Target sequence (Q96RJ0 whole entry, looked up): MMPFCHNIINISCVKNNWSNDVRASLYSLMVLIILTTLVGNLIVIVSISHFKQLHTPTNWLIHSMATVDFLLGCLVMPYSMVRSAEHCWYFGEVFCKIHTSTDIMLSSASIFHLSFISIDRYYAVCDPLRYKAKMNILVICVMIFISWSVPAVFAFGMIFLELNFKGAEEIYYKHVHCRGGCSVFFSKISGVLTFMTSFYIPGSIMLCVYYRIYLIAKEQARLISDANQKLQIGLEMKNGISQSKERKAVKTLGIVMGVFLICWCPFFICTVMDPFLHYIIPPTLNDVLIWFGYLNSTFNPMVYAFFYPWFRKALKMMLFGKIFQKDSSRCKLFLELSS
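Test system: RD-HGA16 (CHO) cells co-expressing Gα16 and hTAAR1 | Doses: Single dose, 3 µM | Schedule: 17-24 h seeding, 75 min 37 °C dye, 30 min RT | Evaluation: % activation from peak over basal fluorescence ratio, DMSO-to-PEA scaled | Technique: Kinetic Fluo-8 calcium fluorescence | Benchmarks: Low control DMSO, high control PEA (EC100)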
CHRM4 PAM: positive allosteric modulators of human muscarinic M4 receptor | CHO-K1 hM4/Gqi5, Fluo-8 calcium fluorescence, ACh EC20; 0% = ACh EC20, 100% = maximal ACh | 360,000 tested, 0.4% active | activation, % at 3 µM | AID 624126;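 active = activation above its plate's cutoff, the mean activation of sample wells plus 3 SD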
TAAR1 antag: human TAAR1 antagonism; 360,000 tested, 1.5% active; inhibition, % at 3 µM; CHO RD-HGA16 TAAR1, Fluo-8 calcium fluorescence, antagonist; AID 624466; Q96RJ0;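 active = inhibition above a per-plate cutoff, the mean inhibition of test compounds on that plate plus 3 SD, cut at about 49% in these data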;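 also: 0% = DMSO plus EC80 beta-PEA response and 100% = DMSO alone without agonist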
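System: CHO RD-HGA16 cells bearing hTAAR1. Reagent: EC80 β-phenethylamine stimulus. Schedule: seeding 17-24 h prior, 75-min 37 °C, 30-min RT dye loading. Signal: Fluo-8 intracellular calcium dye fluorescence, real-time kinetic reads. Read-out: % inhibition from peak post-agonist over basal fluorescence ratio. Benchmarks: vehicle wells and EC80 agonist wells. Replicates: n of 1.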
M4 antag: blocks acetylcholine activation of human M4 receptor; P08173; CHO-hM4 cells, ACh EC80, Fluo-8 calcium fluorescence; inhibition, % at 3 µM; 360,000 tested, 0.73% active; AID 624125;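 active = inhibition above its plate's cutoff, the mean inhibition of sample wells plus 3 SD, cut at about 27% in these data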;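 also: 0% = acetylcholine EC80 with DMSO and 100% = DMSO without agonist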
An asterisk follows results filed as active. This is a sample that favours compounds with a hit; in the whole collection about 3% have one here.

How did COc1ccccc1Cc1c(C(C)(C)C)nc2ccc(C)cn12 do in these assays?
CHRM4 agonist: -0.5; TAAR1 ag: 0.1; CHRM4 PAM: -6.4; TAAR1 antag: -0.4; M4 antag: -19.8

Results for COc1ccc(OC)c(NC(=O)CSc2nc(C)cs2)c1 ?
CHRM4 agonist: -1.8; TAAR1 ag: 6.7; CHRM4 PAM: 45.5*; TAAR1 antag: -10.7; M4 antag: 2.8

Results for CCN(CC)S(=O)(=O)c1ccc(-c2csc(C)n2)s1 ?
CHRM4 agonist: 1.9; TAAR1 ag: 11.9; CHRM4 PAM: -10.4; TAAR1 antag: -6.7; M4 antag: 6.4

How did COC(=O)[C@]12C[C@H](CC(=O)NCC34CC5CC(CC(C5)C3)C4)C(=O)N(CCC3=CCCCC3)C1=C[C@H](COCc1ccccc1)O[C@@H]2C do in these assays?
TAAR1 ag: -0.8; TAAR1 antag: -27.0

What do the screens show for `COc1ccc(-c2cc(C(F)(F)F)nc(N3CCCCCC3)n2)cc1`?
CHRM4 agonist: 1.2; TAAR1 ag: 5.0; CHRM4 PAM: -0.7; TAAR1 antag: -19.7; M4 antag: 3.9

Results for Cc1ccc(-c2ccc(CN3C(CC(C)C)C(=O)N(Cc4cn(CCC5OCCCO5)nn4)CCS3(=O)=O)cc2)cc1 (configuration not stated) ?
CHRM4 agonist: 13.0; TAAR1 ag: 10.0; CHRM4 PAM: -4.9; TAAR1 antag: 58.2*; M4 antag: 3.6

What do the screens show for `Cc1cc(/C=C2/NC(=O)NC2=O)c(C)n1-c1ccccn1`?
CHRM4 agonist: 0.7; TAAR1 ag: 3.1; CHRM4 PAM: 5.8; TAAR1 antag: -20.4; M4 antag: -8.8

Results for Cc1cccc(N2CCN(C(=O)Cn3sc4nc(C)cc(C)c4c3=O)CC2C)c1 (configuration not stated) ?
CHRM4 agonist: 27.6; CHRM4 PAM: -16.0; M4 antag: 53.9*

How did Cc1c(C(=O)O)cccc1-c1ccc(/C=N/Nc2ccc(Br)cc2)o1 do in these assays?
CHRM4 agonist: 3.3; TAAR1 ag: 22.6; CHRM4 PAM: -7.1; TAAR1 antag: 58.6*; M4 antag: 18.6

What do the screens show for `CCN1C(=O)C(CC(=O)Nc2ccc(F)cc2)N(CCCN2CCN(c3ccc(F)cc3)CC2)C1=S` (configuration not stated)?
CHRM4 agonist: 14.9; TAAR1 ag: 29.7; CHRM4 PAM: -19.1; TAAR1 antag: 52.8*; M4 antag: 14.4

How did Cc1ccc(/C=N/NC(=O)CSc2nnc(-c3ccccc3)n2-c2ccc(Cl)cc2)o1 do in these assays?
CHRM4 agonist: 2.2; TAAR1 ag: 10.6; CHRM4 PAM: -4.4; TAAR1 antag: 27.0; M4 antag: -1.7

What do the screens show for `COc1cc(-c2nc3ccccn3c2NCc2ccccc2)ccc1SC1CCCCC1`?
CHRM4 agonist: 5.7; CHRM4 PAM: -5.6; M4 antag: 27.2*

How did Cc1c(C(=O)Nc2ccncc2)sc2nc(-c3ccccc3)cn12 do in these assays?
CHRM4 agonist: 26.5; TAAR1 ag: 13.0; CHRM4 PAM: -5.9; TAAR1 antag: 58.1*; M4 antag: -5.6

Results for O=C(CC1(CC2=NS(=O)(=O)c3ccccc3N2)CCCC1)NCCc1ccccc1 ?
CHRM4 agonist: 15.4; TAAR1 ag: 28.1; CHRM4 PAM: -15.4; TAAR1 antag: 58.7*; M4 antag: 12.6

Results for CNc1cc(-c2cccc(C(=O)N3CCOCC3)c2)ncn1 ?
CHRM4 agonist: 0.0; TAAR1 ag: 5.0; CHRM4 PAM: 1.6; TAAR1 antag: -17.8; M4 antag: -3.4

How did c1ccc(Cn2nnnc2C(c2cccnc2)N2CCN(c3ccccc3)CC2)cc1 (configuration not stated) do in these assays?
CHRM4 agonist: 13.9; TAAR1 ag: 22.2; CHRM4 PAM: -1.0; TAAR1 antag: 50.6*; M4 antag: 6.7

What do the screens show for `CCCCN1CCc2c(c3ccccc3n2Cc2ccccc2)C1`?
CHRM4 agonist: 2.5; TAAR1 ag: 3.9; CHRM4 PAM: -9.0; TAAR1 antag: -4.7; M4 antag: -12.0

Results for CCCN(CCC)C1CC(=O)N(Cc2ccccc2)C1=O (configuration not stated) ?
CHRM4 agonist: 1.2; TAAR1 ag: 6.1; CHRM4 PAM: 1.1; TAAR1 antag: -3.9; M4 antag: 5.2

How did CN1CCN(C2=C(Cl)C(=O)c3ccccc3C2=O)CC1 do in these assays?
CHRM4 agonist: 1.8; TAAR1 ag: 3.5; CHRM4 PAM: -1.5; TAAR1 antag: 17.5; M4 antag: -1.3

How did Cc1ccc(/C=N/NC(=O)c2nnn(-c3nonc3N)c2-c2ccccc2)o1 do in these assays?
CHRM4 agonist: 5.5; TAAR1 ag: 42.9*; CHRM4 PAM: 1.3; TAAR1 antag: -8.4; M4 antag: 4.7

How did C#CCOCCOCCOCCNc1nc(N2CCN(C(=O)CCCCCCCCCCNC(=O)[C@H]([C@@H](C)CC)n3cc(CCCCN=C(N)N)nn3)CC2)nc(N2CCN(C(=O)CCCCCCCCCCNC(=O)[C@H](CO)n3cc(CCCCCN)nn3)CC2)n1 do in these assays?
CHRM4 agonist: 1.0; CHRM4 PAM: -12.9; M4 antag: 34.1*

What do the screens show for `CCCCCn1nnc2c(=O)oc3ccccc3c21`?
CHRM4 agonist: 2.4; TAAR1 ag: 0.8; CHRM4 PAM: 28.3*; TAAR1 antag: 4.4; M4 antag: -5.4

What do the screens show for `Cc1cccc(C)c1-n1c(C)cc(/C=N/NC(N)=S)c1C`?
CHRM4 agonist: -1.5; TAAR1 ag: 14.6; CHRM4 PAM: -14.7; TAAR1 antag: 5.6; M4 antag: 6.9

How did Cc1ccc(NC(=O)CCS(=O)(=O)c2ccc3nc(C)sc3c2)c(C)c1 do in these assays?
CHRM4 agonist: 0.3; TAAR1 ag: 2.4; CHRM4 PAM: 5.0; TAAR1 antag: -1.2; M4 antag: -6.6

What do the screens show for `COCOCCn1cc(CN2CCS(=O)(=O)N(Cc3ccc(-c4ccc(Cl)nc4)cc3)C(CC(C)C)C2=O)nn1` (configuration not stated)?
CHRM4 agonist: 12.4; TAAR1 ag: 12.3; CHRM4 PAM: -10.4; TAAR1 antag: 48.8*; M4 antag: -10.2

Results for C[C@@H]1CCCCO[C@@H](CN(C)C(=O)CCC(F)(F)F)[C@@H](C)CN([C@H](C)CO)C(=O)c2cc(NS(=O)(=O)c3cccs3)ccc2O1 ?
TAAR1 ag: 1.7; TAAR1 antag: 3.1

Results for Cc1ccc(NC(=S)N/N=C2\CCCCC2C)cc1 (configuration not stated) ?
CHRM4 agonist: -0.8; TAAR1 ag: -1.9; CHRM4 PAM: -7.0; TAAR1 antag: 11.9; M4 antag: -8.1

Results for CCc1nc2c(OCCOc3ccc(F)cc3)cccn2c1N(C)C(=O)c1ccco1 ?
CHRM4 agonist: 1.7; TAAR1 ag: -1.0; CHRM4 PAM: 3.4; TAAR1 antag: -16.2; M4 antag: -4.1

How did Cc1ccc2nc(NCCNC(=O)c3ccccc3)c(C#N)cc2c1 do in these assays?
CHRM4 agonist: 0.1; TAAR1 ag: -4.0; CHRM4 PAM: -14.0; TAAR1 antag: -3.4; M4 antag: 51.1*

How did CCCC(=O)OCCNc1cc(Sc2nc3ccccc3[nH]2)c2nonc2c1[N+](=O)[O-] do in these assays?
CHRM4 agonist: 3.7; TAAR1 ag: -0.5; CHRM4 PAM: -13.6; TAAR1 antag: 28.3; M4 antag: 54.8*

How did O=S(=O)(/N=S1\CC=CCN1S(=O)(=O)c1ccccc1)c1ccccc1 (configuration not stated) do in these assays?
CHRM4 agonist: 60.5*; TAAR1 ag: 67.1*; CHRM4 PAM: -5.9; TAAR1 antag: -8.1; M4 antag: 13.5
